# Data reported in ChEMBL document CHEMBL4229335 (Eur J Med Chem, 2018).
# Calls of active or inactive are those of the source. The calls are words filed in the database; no cut-off is given here.
# Columns and labels:
# L02 = assay: Antiproliferative activity against human LO2 cells after 72 hrs by MTT assay; assay type: cell-based; details: L02, 72 h
# Method in brief: (§1)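 MTT assay with 72 h exposure to graded concentrations in triplicate. MTT solution then DMSO were added, followed by 10 min at room temperature, with absorbance read at 490 nm. IC50 is reported as the mean of three independent experiments. 5-FU served as positive control.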
# [1] = Selectivity index, ratio of IC50 for human LO2 cells to IC50 for human Bel7402 cells; assay type: toxicity; details: LO2 cells versus Bel7402 cells, read-out: Ratio IC50
# Method in brief: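 SI was calculated as IC50 in L-02 normal liver cells divided by IC50 in Bel-7402 cells, both from the 72 h MTT assay.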
# Bel7402/5-FU = assay: Antiproliferative activity against human Bel7402/5-FU cells after 72 hrs by MTT assay; assay type: functional, cell-based; method in brief: as §1
# Bel-7402 [2] = assay: Antiproliferative activity against human Bel7402 cells after 72 hrs by MTT assay; assay type: functional, cell-based; details: Bel-7402, 72 h; method in brief: as §1
# HL-60 = assay: Antiproliferative activity against human HL60 cells after 72 hrs by MTT assay; assay type: functional, cell-based; details: HL-60, 72 h; method in brief: as §1
# PC-3 = assay: Antiproliferative activity against human PC3 cells after 72 hrs by MTT assay; assay type: functional, cell-based; details: PC-3, 72 h; method in brief: as §1
# Bel-7402 [3] = assay: Induction of apoptosis in human Bel7402 cells after 24 hrs by Annexin V-FITC/propidium iodide staining-based flow cytometric analysis; assay type: functional, cell-based
# Bel-7402 [4] = assay: Induction of apoptosis in human Bel7402 cells assessed as early apoptotic cells at 0.4 uM after 24 hrs by Annexin V-FITC/propidium iodide staining-based flow cytometric analysis (reference value: 1.07%); assay type: functional
# Bel-7402 [5] = assay: Cell cycle arrest in human Bel7402 cells assessed as accumulation of cells at G1 phase at 1.2 uM after 48 hrs by propidium iodide staining-based flow cytometric analysis (reference value: 63.55%); assay type: functional
# Method in brief: (§2)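 Bel-7402 cells were seeded in 6-well plates and grown 24 h at 37 °C. Compound in DMSO was added in triplicate, with DMSO-only controls, for 48 h. Cells were then centrifuged, fixed in 70% ethanol at 4 °C and stained with propidium iodide. DNA content was measured by flow cytometry to give cell-cycle phase distribution.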
# Bel-7402 [6] = assay: Induction of apoptosis in human Bel7402 cells assessed as nuclear disintegration at 0.4 to 1.2 uM after 48 hrs by Hoechst […] staining-based fluorescent microscopic analysis; assay type: functional, cell-based
# Method in brief: (§3)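 Bel-7402 cells were seeded in 6-well plates in 2 mL medium and grown 24 h. Compound was then added for 48 h, with a vehicle control. Nuclei were stained with Hoechst 33258 and examined by fluorescence microscopy for chromatin condensation and nuclear disintegration.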
# Bel-7402 [7] = assay: Cell cycle arrest in human Bel7402 cells assessed as accumulation of cells at G2 phase at 0.8 uM after 48 hrs by propidium iodide staining-based flow cytometric analysis (reference value: 23.53%); assay type: functional; method in brief: as §2
# Bel-7402 [8] = assay: Induction of mitochondrial membrane potential in human Bel7402 cells after 48 hrs by JC-1 dye-based flow cytometric analysis; assay type: functional, cell-based
# Method in brief: (§4)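 Bel-7402 cells were exposed in triplicate for 48 h to compound or vehicle. Cells were washed with PBS and stained with JC-1 in the dark. The fraction of cells with collapsed versus intact mitochondrial membrane potential was counted by flow cytometry.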
# Bel-7402 [9] = assay: Induction of apoptosis in human Bel7402 cells assessed as necrotic cells at 0.4 uM after 24 hrs by Annexin V-FITC/propidium iodide staining-based flow cytometric analysis (reference value: 11.96%); assay type: functional
# Bel-7402 [10] = assay: Induction of apoptosis in human Bel7402 cells assessed as necrotic cells at 0.8 uM after 24 hrs by Annexin V-FITC/propidium iodide staining-based flow cytometric analysis (reference value: 11.96%); assay type: functional
# Bel-7402 [11] = assay: Cell cycle arrest in human Bel7402 cells assessed as accumulation of cells at G2 phase at 1.2 uM after 48 hrs by propidium iodide staining-based flow cytometric analysis (reference value: 23.53%); assay type: functional; method in brief: as §2
# Bel-7402 [12] = assay: Induction of apoptosis in human Bel7402 cells assessed as upregulation of caspase9 expression after 48 hrs by Western blot analysis; assay type: functional, cell-based
# Method in brief: (§5)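 Bel-7402 cells were treated in triplicate for 48 h at 0, 0.4, 0.8 and 1.2 µM. Protein content of lysates was determined, then lysates were run on 10% SDS-PAGE and transferred to nitrocellulose. Membranes were blocked with 5% fat-free milk, probed with monoclonal antibodies and detected by ECL chemiluminescence.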
# Bel-7402 [13] = assay: Induction of apoptosis in human Bel7402 cells assessed as upregulation of p53 expression after 48 hrs by Western blot analysis; assay type: functional, cell-based; method in brief: as §5
# Bel-7402 [14] = assay: Cell cycle arrest in human Bel7402 cells assessed as accumulation of cells at S phase at 0.8 uM after 48 hrs by propidium iodide staining-based flow cytometric analysis (reference value: 12.92%); assay type: functional; method in brief: as §2
# Bel-7402 [15] = assay: Cell cycle arrest in human Bel7402 cells assessed as G2/G1 phase ratio level at 0.4 uM after 48 hrs by propidium iodide staining-based flow cytometric analysis (reference value: 1.82%); assay type: functional; method in brief: as §2
# Bel-7402 [16] = assay: Cell cycle arrest in human Bel7402 cells assessed as G2/G1 phase ratio level at 0.8 uM after 48 hrs by propidium iodide staining-based flow cytometric analysis (reference value: 1.82%); assay type: functional; method in brief: as §2
# Bel-7402 [17] = assay: Induction of mitochondrial membrane potential loss in human Bel7402 cells at 0.4 uM after 48 hrs by JC-1 dye-based flow cytometric analysis (reference value: 7.20%); assay type: functional; method in brief: as §4
# Bel-7402 [18] = assay: Induction of apoptosis in human Bel7402 cells assessed as upregulation of caspase3 expression after 48 hrs by Western blot analysis; assay type: functional, cell-based; method in brief: as §5
# Bel-7402 [19] = assay: Cell cycle arrest in human Bel7402 cells assessed as accumulation of cells at S phase at 1.2 uM after 48 hrs by propidium iodide staining-based flow cytometric analysis (reference value: 12.92%); assay type: functional; method in brief: as §2
# Bel-7402 [20] = assay: Induction of apoptosis in human Bel7402 cells assessed as late apoptotic cells at 1.2 uM after 24 hrs by Annexin V-FITC/propidium iodide staining-based flow cytometric analysis (reference value: 0.96%); assay type: functional
# Bel-7402 [21] = assay: Induction of apoptosis in human Bel7402 cells assessed as late apoptotic cells at 0.8 uM after 24 hrs by Annexin V-FITC/propidium iodide staining-based flow cytometric analysis (reference value: 0.96%); assay type: functional
# Bel-7402 [22] = assay: Induction of apoptosis in human Bel7402 cells assessed as upregulation of Bax expression after 48 hrs by Western blot analysis; assay type: functional, cell-based; method in brief: as §5
# Bel-7402 [23] = assay: Cell cycle arrest in human Bel7402 cells assessed as accumulation of cells at G1 phase at 0.8 uM after 48 hrs by propidium iodide staining-based flow cytometric analysis (reference value: 63.55%); assay type: functional; method in brief: as §2
# Bel-7402 [24] = assay: Induction of apoptosis in human Bel7402 cells assessed as early apoptotic cells at 0.8 uM after 24 hrs by Annexin V-FITC/propidium iodide staining-based flow cytometric analysis (reference value: 1.07%); assay type: functional
# Bel-7402 [25] = assay: Induction of apoptosis in human Bel7402 cells assessed as necrotic cells at 1.2 uM after 24 hrs by Annexin V-FITC/propidium iodide staining-based flow cytometric analysis (reference value: 11.96%); assay type: functional
# Bel-7402 [26] = assay: Induction of apoptosis in human Bel7402 cells assessed as late apoptotic cells at 0.4 uM after 24 hrs by Annexin V-FITC/propidium iodide staining-based flow cytometric analysis (reference value: 0.96%); assay type: functional
# Bel-7402 [27] = assay: Induction of mitochondrial membrane potential loss in human Bel7402 cells at 0.8 uM after 48 hrs by JC-1 dye-based flow cytometric analysis (reference value: 7.20%); assay type: functional; method in brief: as §4
# Bel-7402 [28] = assay: Cell cycle arrest in human Bel7402 cells assessed as accumulation of cells at G2 phase at 0.4 uM after 48 hrs by propidium iodide staining-based flow cytometric analysis (reference value: 23.53%); assay type: functional; method in brief: as §2
# Bel-7402 [29] = assay: Induction of apoptosis in human Bel7402 cells assessed as early apoptotic cells at 1.2 uM after 24 hrs by Annexin V-FITC/propidium iodide staining-based flow cytometric analysis (reference value: 1.07%); assay type: functional
# Bel-7402 [30] = assay: Induction of apoptosis in human Bel7402 cells assessed as downregulation of Bcl2 expression after 48 hrs by Western blot analysis; assay type: functional, cell-based; method in brief: as §5
# Bel-7402 [31] = assay: Induction of mitochondrial membrane potential loss in human Bel7402 cells at 1.2 uM after 48 hrs by JC-1 dye-based flow cytometric analysis (reference value: 7.20%); assay type: functional; method in brief: as §4
# Bel-7402 [32] = assay: Cell cycle arrest in human Bel7402 cells assessed as accumulation of cells at S phase at 0.4 uM after 48 hrs by propidium iodide staining-based flow cytometric analysis (reference value: 12.92%); assay type: functional; method in brief: as §2
# Bel-7402 [33] = assay: Cell cycle arrest in human Bel7402 cells assessed as accumulation of cells at G1 phase at 0.4 uM after 48 hrs by propidium iodide staining-based flow cytometric analysis (reference value: 63.55%); assay type: functional; method in brief: as §2
# Bel-7402 [34] = assay: Cell cycle arrest in human Bel7402 cells assessed as G2/G1 phase ratio level at 1.2 uM after 48 hrs by propidium iodide staining-based flow cytometric analysis (reference value: 1.82%); assay type: functional; method in brief: as §2
# Bel-7402 [35] = assay: Induction of apoptosis in human Bel7402 cells assessed as chromatin condensation at 0.4 to 1.2 uM after 48 hrs by Hoechst […] staining-based fluorescent microscopic analysis; assay type: functional, cell-based; method in brief: as §3
# Bel-7402 [36] = assay: Induction of apoptosis in human Bel7402 cells assessed as upregulation of cytochrome C expression after 48 hrs by Western blot analysis; assay type: functional, cell-based; method in brief: as §5
compound,measurement,setting,value
C=C1C(=O)[C@@]23C(=O)O[C@H]4CCC(C)(C)[C@H]5[C@H](O)OC[C@@]45[C@@H]2CC[C@@H]1[C@H]3O,IC50,L02,27.1 µM
same,selectivity ratio,[1],0.8
same,IC50,Bel7402/5-FU,44.3 µM
same,IC50,Bel-7402 [2],32.1 µM
same,IC50,HL-60,28.1 µM
same,IC50,PC-3,30.6 µM
C=C1C(=O)[C@@]23C(=O)O[C@H]4CCC(C)(C)[C@H]5[C@H](O)OC[C@@]45[C@@H]2CC[C@@H]1[C@H]3OC(=O)c1ccc(N(CCCl)CCCl)cc1,Activity,Bel-7402 [3],Dose-dependent effect
same,Activity,Bel-7402 [4],11.8%
same,Activity,Bel-7402 [5],72.09%
same,Activity,Bel-7402 [6],Active
same,Activity,Bel-7402 [7],15.87%
same,IC50,L02,> 100 µM
same,Activity,Bel-7402 [8],Dose-dependent effect
same,Activity,Bel-7402 [9],8.38%
same,Activity,Bel-7402 [10],4.23%
same,Activity,Bel-7402 [11],13.33%
same,Activity,Bel-7402 [12],Dose-dependent effect
same,Activity,Bel-7402 [13],Dose-dependent effect
same,Activity,Bel-7402 [14],14.42%
same,selectivity ratio,[1],> 130
same,Ratio,Bel-7402 [15],1.84
same,Ratio,Bel-7402 [16],1.85
same,Activity,Bel-7402 [17],14.38%
same,Activity,Bel-7402 [18],Dose-dependent effect
same,IC50,Bel7402/5-FU,2.07 µM
same,Activity,Bel-7402 [19],14.59%
same,Activity,Bel-7402 [20],19.39%
same,Activity,Bel-7402 [21],11.31%
same,Activity,Bel-7402 [22],Dose-dependent effect
same,Activity,Bel-7402 [23],69.71%
same,Activity,Bel-7402 [24],24.22%
same,Activity,Bel-7402 [25],4.33%
same,IC50,Bel-7402 [2],0.77 µM
same,Activity,Bel-7402 [26],7.07%
same,Activity,Bel-7402 [27],20.93%
same,Activity,Bel-7402 [28],18.15%
same,Activity,Bel-7402 [29],41.53%
same,Activity,Bel-7402 [30],Dose-dependent effect
same,Activity,Bel-7402 [31],40%
same,Activity,Bel-7402 [32],15.15%
same,Activity,Bel-7402 [33],66.71%
same,IC50,HL-60,7.83 µM
same,IC50,PC-3,3.97 µM
same,Ratio,Bel-7402 [34],1.84
same,Activity,Bel-7402 [35],Active
same,Activity,Bel-7402 [36],Dose-dependent effect
C=C1C(=O)[C@@]23C(=O)O[C@H]4CCC(C)(C)[C@H]5C(=O)OC[C@@]45[C@@H]2CC[C@@H]1[C@H]3OC(=O)c1ccc(N(CCCl)CCCl)cc1,IC50,L02,62.8 µM
same,selectivity ratio,[1],39.3
same,IC50,Bel7402/5-FU,2.9 µM
same,IC50,Bel-7402 [2],1.6 µM
same,IC50,HL-60,5.57 µM
same,IC50,PC-3,7.03 µM
